# Data taken from ChEMBL document CHEMBL3856229, “Hybrid Antibiotic Overcomes Resistance in P. aeruginosa by Enhancing Outer Membrane Penetration and Reducing Efflux” (J Med Chem, 2016).
# Columns and labels:
# Enterococcus faecalis = assay: Antibacterial activity against Enterococcus faecalis ATCC 29212 after 24 hrs by microtitre broth dilution method; format: functional; conditions: ATCC 29212, 24 h
# Pseudomonas aeruginosa [1] = assay: Antibacterial activity against multidrug/extremely drug-resistant/colistin-susceptible Pseudomonas aeruginosa isolate 259-96918; format: functional
# Acinetobacter baumannii = assay: Antibacterial activity against Acinetobacter baumannii isolate CAN-ICU 63169 after 24 hrs by microtitre broth dilution method; format: functional; conditions: isolate CAN-ICU 63169, 24 h
# Pseudomonas aeruginosa [2] = assay: Antibacterial activity against multidrug-resistant/tobramycin-susceptible Pseudomonas aeruginosa isolate 92014; format: functional
# Escherichia coli [3] = assay: Antibacterial activity against Escherichia coli ATCC 25922 after 24 hrs by microtitre broth dilution method; format: functional; conditions: ATCC 25922, 24 h
# Pseudomonas aeruginosa [4] = assay: Antibacterial activity against extremely drug-resistant Pseudomonas aeruginosa isolate 104354 infected in Galleria mellonella assessed as larvae survival at 50 mg/kg administered as single dose measured after 24 hrs (reference value: 27 %); format: functional; conditions: isolate 104354, 24 h
# Method in brief: (§1)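 Galleria mellonella larvae were infected with 10^6 CFU of XDR P. aeruginosa #104354, resistant to all antipseudomonal classes except colistin. A single injected drug dose was given 2 h post-infection: 50 mg/kg with survival read at 24 h, or 75 mg/kg with survival read at 96 h. Controls were infected untreated larvae and PBS-injected larvae. Two independent experiments of 15 larvae each (n = 30).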
# Pseudomonas aeruginosa [5] = assay: Antibacterial activity against multidrug-resistant/tobramycin-susceptible Pseudomonas aeruginosa isolate 80621; format: functional
# [6] = system: Stenotrophomonas maltophilia; assay: Antibacterial activity against Stenotrophomonas maltophilia isolate CAN-ICU 62584 after 24 hrs by microtitre broth dilution method; format: functional; conditions: isolate CAN-ICU 62584, 24 h
# Pseudomonas aeruginosa [7] = assay: Antibacterial activity against multidrug-resistant/tobramycin-susceptible Pseudomonas aeruginosa isolate 86052; format: functional
# Escherichia coli [8] = assay: Antibacterial activity against gentamicin/tobramycin/ciprofloxacin-resistant Escherichia coli isolate CANWARD-2011 97615 harboring AAC3-2A after 24 hrs by microtitre broth dilution method; format: functional; conditions: isolate CANWARD-2011 97615, 24 h
# Pseudomonas aeruginosa [9] = assay: Antibacterial activity against pandrug-resistant Pseudomonas aeruginosa isolate 101243; format: functional
# [10] = Inhibition of Pseudomonas aeruginosa DNA gyrase A assessed as inhibition of DNA supercoiling using PBR322 DNA as substrate after 30 mins by SYBR Gold staining based agarose gel electrophoresis
# Enterococcus faecium = assay: Antibacterial activity against Enterococcus faecium ATCC 27270 after 24 hrs by microtitre broth dilution method; format: functional; conditions: ATCC 27270, 24 h
# Pseudomonas aeruginosa [11] = assay: Antibacterial activity against Pseudomonas aeruginosa PAO1; format: functional
# Pseudomonas aeruginosa [12] = assay: Antibacterial activity against Pseudomonas aeruginosa ATCC 27853 after 24 hrs by microtitre broth dilution method; format: functional; conditions: ATCC 27853, 24 h
# Pseudomonas aeruginosa [13] = assay: Antibacterial activity against gentamicin-resistant Pseudomonas aeruginosa isolate CAN-ICU 62308 after 24 hrs by microtitre broth dilution method; format: functional; conditions: isolate CAN-ICU 62308, 24 h
# Pseudomonas aeruginosa [14] = assay: Antibacterial activity against multidrug-resistant/tobramycin-susceptible Pseudomonas aeruginosa isolate 86141; format: functional
# Pseudomonas aeruginosa [15] = assay: Antibacterial activity against multidrug-resistant/tobramycin-susceptible Pseudomonas aeruginosa isolate 86079; format: functional
# Pseudomonas aeruginosa [16] = assay: Antibacterial activity against multidrug/extremely drug-resistant/colistin-susceptible Pseudomonas aeruginosa isolate 101885; format: functional
# Pseudomonas aeruginosa [17] = assay: Ratio of MIC for Pseudomonas aeruginosa PAO1 after 25 serial passages to MIC for Pseudomonas aeruginosa PAO1 prior to 25 serial passages; format: functional
# Method in brief: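 P. aeruginosa PAO1 exposed to sub-inhibitory (0.5 x MIC) drug over successive subcultures as a resistance-selection procedure. MIC compared after versus before passaging.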
# Pseudomonas aeruginosa [18] = assay: Antibacterial activity against extremely drug-resistant Pseudomonas aeruginosa isolate 104354 infected in Galleria mellonella assessed as larvae survival at 75 mg/kg administered as single dose measured after 96 hrs; format: functional; conditions: isolate 104354, 96 h; method in brief: as §1
# Escherichia coli [19] = assay: Antibacterial activity against gentamicin-resistant Escherichia coli isolate CAN-ICU 61714 after 24 hrs by microtitre broth dilution method; format: functional; conditions: isolate CAN-ICU 61714, 24 h
# [20] = system: Staphylococcus epidermidis; assay: Antibacterial activity against methicillin-resistant Staphylococcus epidermidis isolate CAN-ICU 61589 after 24 hrs by microtitre broth dilution method; format: functional; conditions: isolate CAN-ICU 61589, 24 h
# Staphylococcus aureus [21] = assay: Antibacterial activity against methicillin-resistant Staphylococcus aureus ATCC 33592 after 24 hrs by microtitre broth dilution method; format: functional; conditions: ATCC 33592, 24 h
# Pseudomonas aeruginosa [22] = assay: Antibacterial activity against gentamicin/tobramycin-resistant Pseudomonas aeruginosa isolate CANWARD-2011 96846 after 24 hrs by microtitre broth dilution method; format: functional; conditions: isolate CANWARD-2011 96846, 24 h
# Pseudomonas aeruginosa [23] = assay: Antibacterial activity against pandrug-resistant Pseudomonas aeruginosa isolate 91433; format: functional
# Pseudomonas aeruginosa [24] = assay: Antimicrobial activity against Pseudomonas aeruginosa PAO750; format: functional
# Method in brief: (§2)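 MICs were measured in PAO1 and in PAO750. PAO750 is a PAO1 derivative lacking the MexAB-OprM, MexCD-OprJ, MexEF-OprN, MexJK and MexXY efflux pumps and the outer membrane protein OpmH.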
# Pseudomonas aeruginosa [25] = assay: Antibacterial activity against multidrug/extremely drug-resistant/colistin-susceptible Pseudomonas aeruginosa isolate 260-97103; format: functional
# Streptococcus pneumoniae = assay: Antibacterial activity against Streptococcus pneumoniae ATCC 49619 after 24 hrs by microtitre broth dilution method; format: functional; conditions: ATCC 49619, 24 h
# Pseudomonas aeruginosa [26] = assay: Antibacterial activity against multidrug/extremely drug-resistant/colistin-susceptible Pseudomonas aeruginosa isolate 264-104354; format: functional
# Pseudomonas aeruginosa [27] = assay: Antibacterial activity against multidrug-resistant/tobramycin-susceptible Pseudomonas aeruginosa isolate 86053; format: functional
# Pseudomonas aeruginosa [28] = assay: Antibacterial activity against multidrug/extremely drug-resistant/colistin-susceptible Pseudomonas aeruginosa isolate 100036; format: functional
# Staphylococcus aureus [29] = assay: Antibacterial activity against Staphylococcus aureus ATCC 29213 after 24 hrs by microtitre broth dilution method; format: functional; conditions: ATCC 29213, 24 h
# Pseudomonas aeruginosa [30] = assay: Antibacterial activity against multidrug-resistant/tobramycin-susceptible Pseudomonas aeruginosa isolate 85322; format: functional
# [31] = system: Staphylococcus epidermidis; assay: Antibacterial activity against methicillin-susceptible Staphylococcus epidermidis isolate CANWARD-2008 81388 after 24 hrs by microtitre broth dilution method; format: functional; conditions: isolate CANWARD-2008 81388, 24 h
# Pseudomonas aeruginosa [32] = assay: Antibacterial activity against multidrug-resistant/tobramycin-susceptible Pseudomonas aeruginosa isolate 83182; format: functional
# Pseudomonas aeruginosa [33] = assay: Antibacterial activity against multidrug-resistant/tobramycin-susceptible Pseudomonas aeruginosa isolate 79199; format: functional
# Pseudomonas aeruginosa [34] = assay: Antibacterial activity against multidrug-resistant/tobramycin-susceptible Pseudomonas aeruginosa isolate 84745; format: functional
# Pseudomonas aeruginosa [35] = assay: Antimicrobial activity against Pseudomonas aeruginosa PAO200; format: functional
# Method in brief: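 MIC (µg/mL) determined in PAO200, a PAO1-derived MexAB-OprM deletion strain used to assess efflux effects.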
# Pseudomonas aeruginosa [36] = assay: Antibacterial activity against multidrug-resistant/tobramycin-susceptible Pseudomonas aeruginosa isolate 86067; format: functional
# Pseudomonas aeruginosa [37] = assay: Antibacterial activity against multidrug-resistant/tobramycin-susceptible Pseudomonas aeruginosa isolate 108590; format: functional
# [38] = Selectivity ratio of MIC for Pseudomonas aeruginosa PAO1 to MIC for Pseudomonas aeruginosa PAO750; format: functional; method in brief: as §2
# Klebsiella pneumoniae = assay: Antibacterial activity against Klebsiella pneumoniae ATCC 13883 after 24 hrs by microtitre broth dilution method; format: functional; conditions: ATCC 13883, 24 h
# Pseudomonas aeruginosa [39] = assay: Antibacterial activity against multidrug/extremely drug-resistant/colistin-susceptible Pseudomonas aeruginosa isolate 262-101856; format: functional
# Escherichia coli [40] = assay: Antibacterial activity against amikacin-resistant Escherichia coli isolate CAN-ICU 63074 after 24 hrs by microtitre broth dilution method; format: functional; conditions: isolate CAN-ICU 63074, 24 h
# [41] = Inhibition of circular DNA translation in Escherichia coli S30 extract after 60 mins by luciferase reporter gene assay
# Method in brief: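 Translation was run in an E. coli S30 extract with a luciferase read-out. Luminescence is expressed as a percentage of the no-antibiotic control, taken as 100%.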
# Pseudomonas aeruginosa [42] = assay: Induction of cytoplasmic membrane depolarization in Pseudomonas aeruginosa PAO1 by DiSC3(5) dye based fluorescence assay; format: functional
smiles,measurement,setting,value
COc1c(N2C[C@@H]3CCCN[C@@H]3C2)c(F)cc2c(=O)c(C(=O)O)cn(C3CC3)c12 [MOXIFLOXACIN],MIC,Enterococcus faecalis,≤ 0.25 µg/mL
same,MIC,Pseudomonas aeruginosa [1],512 µg/mL
same,MIC,Acinetobacter baumannii,1 µg/mL
same,MIC,Pseudomonas aeruginosa [2],16 µg/mL
same,MIC,Escherichia coli [3],≤ 0.25 µg/mL
same,survival at 50 mg/kg,Pseudomonas aeruginosa [4],27%
same,MIC,Pseudomonas aeruginosa [5],8 µg/mL
same,MIC,[6],4 µg/mL
same,MIC,Pseudomonas aeruginosa [7],> 16 µg/mL
same,MIC,Escherichia coli [8],32 µg/mL
same,MIC,Pseudomonas aeruginosa [9],8 µg/mL
same,IC50,[10],2600 nM
same,MIC,Enterococcus faecium,2 µg/mL
same,MIC,Pseudomonas aeruginosa [11],1 µg/mL
same,MIC,Pseudomonas aeruginosa [12],4 µg/mL
same,MIC,Pseudomonas aeruginosa [13],16 µg/mL
same,MIC,Pseudomonas aeruginosa [14],> 16 µg/mL
same,MIC,Pseudomonas aeruginosa [15],> 16 µg/mL
same,MIC,Pseudomonas aeruginosa [16],128 µg/mL
same,Ratio,Pseudomonas aeruginosa [17],16
same,survival at 75 mg/kg,Pseudomonas aeruginosa [18],7%
same,MIC,Escherichia coli [19],0.5 µg/mL
same,MIC,[20],64 µg/mL
same,MIC,Staphylococcus aureus [21],≤ 0.25 µg/mL
same,MIC,Pseudomonas aeruginosa [22],16 µg/mL
same,MIC,Pseudomonas aeruginosa [23],8 to 16 µg/mL
same,MIC,Pseudomonas aeruginosa [24],7.8 ng/mL
same,MIC,Pseudomonas aeruginosa [25],32 to 64 µg/mL
same,MIC,Streptococcus pneumoniae,≤ 0.25 µg/mL
same,MIC,Pseudomonas aeruginosa [26],32 to 64 µg/mL
same,MIC,Pseudomonas aeruginosa [27],16 µg/mL
same,MIC,Pseudomonas aeruginosa [28],128 µg/mL
same,MIC,Staphylococcus aureus [29],≤ 0.25 µg/mL
same,MIC,Pseudomonas aeruginosa [30],8 µg/mL
same,MIC,[31],≤ 0.25 µg/mL
same,MIC,Pseudomonas aeruginosa [32],16 µg/mL
same,MIC,Pseudomonas aeruginosa [33],> 16 µg/mL
same,MIC,Pseudomonas aeruginosa [34],16 µg/mL
same,MIC,Pseudomonas aeruginosa [35],0.25 µg/mL
same,MIC,Pseudomonas aeruginosa [36],16 µg/mL
same,MIC,Pseudomonas aeruginosa [37],16 µg/mL
same,Selectivity ratio,[38],128
same,MIC,Klebsiella pneumoniae,≤ 0.25 µg/mL
same,MIC,Pseudomonas aeruginosa [39],64 to 128 µg/mL
same,MIC,Escherichia coli [40],1 µg/mL
NC[C@H]1O[C@H](O[C@H]2[C@H](O)[C@@H](O[C@H]3O[C@H](CO)[C@@H](O)[C@H](N)[C@H]3O)[C@H](N)C[C@@H]2N)[C@H](N)C[C@@H]1O [TOBRAMYCIN],MIC,Enterococcus faecalis,8 µg/mL
same,MIC,Pseudomonas aeruginosa [1],> 64 µg/mL
same,MIC,Acinetobacter baumannii,32 µg/mL
same,MIC,Pseudomonas aeruginosa [2],1 µg/mL
same,MIC,Escherichia coli [3],0.5 µg/mL
same,survival at 50 mg/kg,Pseudomonas aeruginosa [4],20%
same,MIC,Pseudomonas aeruginosa [5],2 µg/mL
same,MIC,[6],> 512 µg/mL
same,MIC,Pseudomonas aeruginosa [7],1 µg/mL
same,MIC,Escherichia coli [8],128 µg/mL
same,MIC,Pseudomonas aeruginosa [9],> 64 µg/mL
same,IC50,[41],6.2 nM
same,MIC,Enterococcus faecium,8 µg/mL
same,MIC,Pseudomonas aeruginosa [11],0.5 µg/mL
same,MIC,Pseudomonas aeruginosa [12],0.5 µg/mL
same,MIC,Pseudomonas aeruginosa [13],16 µg/mL
same,MIC,Pseudomonas aeruginosa [14],1 µg/mL
same,MIC,Pseudomonas aeruginosa [15],2 µg/mL
same,MIC,Pseudomonas aeruginosa [16],< 0.5 µg/mL
same,Ratio,Pseudomonas aeruginosa [17],512
same,survival at 75 mg/kg,Pseudomonas aeruginosa [18],0%
same,MIC,Escherichia coli [19],8 µg/mL
same,MIC,[20],1 µg/mL
same,MIC,Staphylococcus aureus [21],≤ 0.25 µg/mL
same,MIC,Pseudomonas aeruginosa [22],256 µg/mL
same,MIC,Pseudomonas aeruginosa [23],8 µg/mL
same,MIC,Pseudomonas aeruginosa [25],32 µg/mL
same,MIC,Streptococcus pneumoniae,2 µg/mL
same,MIC,Pseudomonas aeruginosa [26],> 64 µg/mL
same,MIC,Pseudomonas aeruginosa [27],1 µg/mL
same,MIC,Pseudomonas aeruginosa [28],64 µg/mL
same,MIC,Staphylococcus aureus [29],≤ 0.25 µg/mL
same,MIC,Pseudomonas aeruginosa [30],1 µg/mL
same,MIC,[31],≤ 0.25 µg/mL
same,MIC,Pseudomonas aeruginosa [32],1 µg/mL
same,Activity,Pseudomonas aeruginosa [42],Dose-dependent effect
same,MIC,Pseudomonas aeruginosa [33],2 µg/mL
same,MIC,Pseudomonas aeruginosa [34],1 µg/mL
same,MIC,Pseudomonas aeruginosa [36],> 64 µg/mL
same,MIC,Pseudomonas aeruginosa [37],4 µg/mL
same,MIC,Klebsiella pneumoniae,≤ 0.25 µg/mL
same,MIC,Pseudomonas aeruginosa [39],> 64 µg/mL
same,MIC,Escherichia coli [40],8 µg/mL
